Source: ChEMBL document CHEMBL3751694, “1-Piperazinylphthalazines as potential VEGFR-2 inhibitors and anticancer agents: Synthesis and in vitro biological evaluation” (Eur J Med Chem, 2016)

Assays:
Assay type in all cases: functional
[1] = Growth inhibition of human HL-60(TB) cells at 10 uM after 48 hrs by SRB method; conditions: HL-60, 48 h, read-out: GI
Outline: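 NCI single-dose primary screen at 10^-5 M, 48 h exposure. Cells grown in RPMI 1640 with 5% FBS and 2 mM L-glutamine. Suspension cells fixed in situ with TCA (final 16%), stained with SRB, absorbance read at 515 nm. Percent growth inhibition calculated against time-zero and untreated control plates.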

[2] = Growth inhibition of human HCT116 cells at 10 uM after 48 hrs by SRB method; conditions: HCT-116, 48 h, read-out: GI
Outline: (§1)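 NCI 56-line primary screen at a single 10^-5 M concentration. Cells grown in RPMI 1640 with 5% FBS and 2 mM L-glutamine, plated at 5000–40,000 cells/well, then preincubated for 24 h. Exposure was 48 h at 37 °C and 5% CO2. Adherent cells were fixed with cold TCA at 10% final, suspension cells at 16%. Staining used 0.4% SRB, read at 515 nm. Results are % growth inhibition relative to control.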

[3] = test system: NCI-H460; assay: Growth inhibition of human NCI-H460 cells at 10 uM after 48 hrs by SRB method; conditions: NCI-H460, 48 h, read-out: GI; outline: as §1
[4] = test system: NCI/ADR-RES; assay: Growth inhibition of human NCI/ADR-RES cells at 10 uM after 48 hrs by SRB method; conditions: read-out: GI; outline: as §1
[5] = test system: A498; assay: Growth inhibition of human A498 cells at 10 uM after 48 hrs by SRB method; conditions: A498, 48 h, read-out: GI; outline: as §1
[6] = Growth inhibition of human […] cells at 10 uM after 48 hrs by SRB method; conditions: read-out: GI; outline: as §1
[7] = test system: MDA-MB-468; assay: Growth inhibition of human MDA-MB-468 cells at 10 uM after 48 hrs by SRB method; conditions: MDA-MB-468, 48 h, read-out: GI; outline: as §1
[8] = Growth inhibition of human TK10 cells at 10 uM after 48 hrs by SRB method; conditions: TK-10, 48 h, read-out: GI
Outline: (§2)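 NCI 56-line screen, single-dose primary assay at 10^-5 M. Cells grown in RPMI 1640 with 5% FBS and 2 mM L-glutamine, plated at 5000–40,000 cells/well and held 24 h at 37 °C, 5% CO2 before drug addition. Compound was given from DMSO stock, exposure 48 h, then TCA fixation and SRB staining with absorbance at 515 nm. % growth is taken relative to time-zero and untreated controls.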

[9] = Growth inhibition of human UO31 cells at 10 uM after 48 hrs by SRB method; conditions: UO-31, 48 h, read-out: GI; outline: as §2
[10] = test system: SR; assay: Growth inhibition of human SR cells at 10 uM after 48 hrs by SRB method; conditions: read-out: GI; outline: as §1
[11] = test system: T47D; assay: Growth inhibition of human T47D cells at 10 uM after 48 hrs by SRB method; conditions: read-out: GI; outline: as §2
[12] = test system: CCRF-CEM; assay: Growth inhibition of human CCRF-CEM cells at 10 uM after 48 hrs by SRB method; conditions: read-out: GI; outline: as §1
[13] = test system: MCF7; assay: Growth inhibition of human MCF7 cells at 10 uM after 48 hrs by SRB method; conditions: MCF7, 48 h, read-out: GI; outline: as §1
[14] = Growth inhibition of human BT549 cells at 10 uM after 48 hrs by SRB method; conditions: BT-549, 48 h, read-out: GI; outline: as §1
[15] = test system: SK-MEL-2; assay: Growth inhibition of human SK-MEL-2 cells at 10 uM after 48 hrs by SRB method; conditions: SK-MEL-2, 48 h, read-out: GI; outline: as §1
[16] = Growth inhibition of human COLO205 cells at 10 uM after 48 hrs by SRB method; conditions: COLO 205, 48 h, read-out: GI; outline: as §1
[17] = test system: A549; assay: Growth inhibition of human A549 cells at 10 uM after 48 hrs by SRB method; conditions: A549, 48 h, read-out: GI; outline: as §1
[18] = Growth inhibition of human PC3 cells at 10 uM after 48 hrs by SRB method; conditions: PC-3, 48 h, read-out: GI; outline: as §1
[19] = test system: MDA-MB-231; assay: Growth inhibition of human MDA-MB-231 cells at 10 uM after 48 hrs by SRB method; conditions: MDA-MB-231, 48 h, read-out: GI; outline: as §1
[20] = Growth inhibition of human MOLT4 cells at 10 uM after 48 hrs by SRB method; conditions: MOLT-4, 48 h, read-out: GI; outline: as §1
[21] = test system: NCI-H226; assay: Growth inhibition of human NCI-H226 cells at 10 uM after 48 hrs by SRB method; conditions: NCI-H226, 48 h, read-out: GI; outline: as §1
[22] = test system: SK-MEL-5; assay: Growth inhibition of human SK-MEL-5 cells at 10 uM after 48 hrs by SRB method; conditions: SK-MEL-5, 48 h, read-out: GI; outline: as §1
[23] = Growth inhibition of human HCT15 cells at 10 uM after 48 hrs by SRB method; conditions: HCT-15, 48 h, read-out: GI; outline: as §1
[24] = test system: SN12C; assay: Growth inhibition of human SN12C cells at 10 uM after 48 hrs by SRB method; conditions: read-out: GI; outline: as §1
[25] = Growth inhibition of human OVCAR8 cells at 10 uM after 48 hrs by SRB method; conditions: OVCAR-8, 48 h, read-out: GI; outline: as §1
[26] = test system: M14; assay: Growth inhibition of human M14 cells at 10 uM after 48 hrs by SRB method; conditions: M14, 48 h, read-out: GI; outline: as §1
[27] = Growth inhibition of human UACC257 cells at 10 uM after 48 hrs by SRB method; conditions: UACC-257, 48 h, read-out: GI; outline: as §2
[28] = Growth inhibition of human UACC62 cells at 10 uM after 48 hrs by SRB method; conditions: UACC-62, 48 h, read-out: GI; outline: as §2
[29] = Growth inhibition of human HOP92 cells at 10 uM after 48 hrs by SRB method; conditions: HOP-92, 48 h, read-out: GI; outline: as §1
[30] = test system: K562; assay: Growth inhibition of human K562 cells at 10 uM after 48 hrs by SRB method; conditions: K562, 48 h, read-out: GI; outline: as §1
[31] = test system: HT-29; assay: Growth inhibition of human HT-29 cells at 10 uM after 48 hrs by SRB method; conditions: HT-29, 48 h, read-out: GI; outline: as §1
[32] = test system: ACHN; assay: Growth inhibition of human ACHN cells at 10 uM after 48 hrs by SRB method; conditions: read-out: GI; outline: as §1
[33] = test system: NCI-H522; assay: Growth inhibition of human NCI-H522 cells at 10 uM after 48 hrs by SRB method; conditions: NCI-H522, 48 h, read-out: GI; outline: as §1
[34] = Growth inhibition of human IGROV1 cells at 10 uM after 48 hrs by SRB method; conditions: IGROV-1, 48 h, read-out: GI; outline: as §1
[35] = Growth inhibition of human SF268 cells at 10 uM after 48 hrs by SRB method; conditions: SF-268, 48 h, read-out: GI; outline: as §1
[36] = test system: 786-0; assay: Growth inhibition of human 786-0 cells at 10 uM after 48 hrs by SRB method; conditions: 786-0, 48 h, read-out: GI; outline: as §1
[37] = Growth inhibition of human Caki1 cells at 10 uM after 48 hrs by SRB method; conditions: CAKI-1, 48 h, read-out: GI; outline: as §1
[38] = test system: KM12; assay: Growth inhibition of human KM12 cells at 10 uM after 48 hrs by SRB method; conditions: KM12, 48 h, read-out: GI; outline: as §1

SMILES	inhibition of growth at 10 µM [1] [%]	inhibition of growth at 10 µM [5] [%]	inhibition of growth at 10 µM [6] [%]	inhibition of growth at 10 µM [7] [%]	inhibition of growth at 10 µM [8] [%]	inhibition of growth at 10 µM [9] [%]	inhibition of growth at 10 µM [10] [%]	inhibition of growth at 10 µM [11] [%]	inhibition of growth at 10 µM [12] [%]	inhibition of growth at 10 µM [14] [%]	inhibition of growth at 10 µM [16] [%]	inhibition of growth at 10 µM [17] [%]	inhibition of growth at 10 µM [18] [%]	inhibition of growth at 10 µM [19] [%]	inhibition of growth at 10 µM [20] [%]	inhibition of growth at 10 µM [22] [%]	inhibition of growth at 10 µM [23] [%]	inhibition of growth at 10 µM [29] [%]	inhibition of growth at 10 µM [31] [%]	inhibition of growth at 10 µM [33] [%]	also measured
O=C(CN1CCN(c2nnc(-c3ccccc3)c3ccccc23)CC1)Nc1nc(-c2ccccc2)cs1	50	54	56	59	30	90	57	85	53	40	54	48	62	38	70	77	51	47	34	58	inhibition of growth at 10 µM [2]: 38%; inhibition of growth at 10 µM [3]: 45%; inhibition of growth at 10 µM [4]: 45%; inhibition of growth at 10 µM [13]: 53%; inhibition of growth at 10 µM [15]: 40%; inhibition of growth at 10 µM [21]: 38%; inhibition of growth at 10 µM [24]: 32%; inhibition of growth at 10 µM [25]: 44%; inhibition of growth at 10 µM [26]: 44%; inhibition of growth at 10 µM [27]: 48%; inhibition of growth at 10 µM [28]: 44%; inhibition of growth at 10 µM [30]: 50%; inhibition of growth at 10 µM [32]: 31%
CC(=O)c1sc(NC(=O)CN2CCN(c3nnc(-c4ccccc4)c4ccccc34)CC2)nc1C	–	45	45	49	–	43	49	81	–	34	30	–	53	41	52	33	–	70	31	41	inhibition of growth at 10 µM [34]: 40%
CCOC(=O)c1sc(NC(=O)CN2CCN(c3nnc(-c4ccccc4)c4ccccc34)CC2)nc1C	43	37	53	49	36	46	64	68	34	33	34	33	57	49	59	33	44	38	50	64	inhibition of growth at 10 µM [35]: 32%; inhibition of growth at 10 µM [36]: 31%; inhibition of growth at 10 µM [37]: 35%; inhibition of growth at 10 µM [38]: 30%; inhibition of growth at 10 µM [25]: 33%; inhibition of growth at 10 µM [26]: 32%; inhibition of growth at 10 µM [28]: 34%; inhibition of growth at 10 µM [30]: 34%
